Measurements published in ChEMBL document CHEMBL1158526, “Labeled 3-aryl-4-indolylmaleimide derivatives and their potential as angiogenic PET biomarkers” (Bioorg Med Chem, 2010).

Tests used:
[1] = target: Receptor tyrosine-protein kinase erbB-2 (Homo sapiens, UniProt P04626); test: Inhibition of ERBB2 after 80 mins by radiometric protein kinase assay
Summary of the method: (§1)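 The substrate was Poly(Glu,Tyr)4:1. 12 concentrations were run in triplicate with 1% final DMSO, at 30 °C for 80 min. Reactions were stopped with 2% H₃PO₄, washed with 0.9% NaCl, and ³³P incorporation was read by scintillation counting.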

[2] = target: Insulin-like growth factor 1 receptor (Homo sapiens, UniProt P08069); test: Inhibition of IGF1R after 80 mins by radiometric protein kinase assay
Summary of the method: (§2)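 Radiometric [γ-33P]-ATP kinase assay with poly(Glu,Tyr) 4:1 substrate. Reaction run 80 min at 30 °C, stopped with 2% H3PO4 and washed with 0.9% NaCl. 33Pi incorporation counted by microplate scintillation. IC50 from 12 concentrations tested in triplicate, with Z'-factor used as plate control.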

[3] = target: Mast/stem cell growth factor receptor Kit (Homo sapiens, UniProt P10721); test: Inhibition of KIT after 80 mins by radiometric protein kinase assay; summary of the method: as §1
[4] = target: Platelet-derived growth factor receptor alpha (Homo sapiens, UniProt P16234); test: Inhibition of PDGFRalpha after 80 mins by radiometric protein kinase assay
Summary of the method: (§3)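 Radiometric [γ-33P]-ATP kinase assay with poly(Ala,Glu,Lys,Tyr) 6:2:5:1 substrate. Incubated 30 °C for 80 min, then stopped with 2% H3PO4 and washed with 0.9% NaCl. 33Pi incorporation read by scintillation counting. IC50 from 12 concentrations in triplicate; plate quality checked by Z'-factor.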

[5] = target: Platelet-derived growth factor receptor beta (Homo sapiens, UniProt P09619); test: Inhibition of PDGFRbeta after 80 mins by radiometric protein kinase assay
Angiopoietin-1 receptor = Angiopoietin-1 receptor (Homo sapiens, UniProt Q02763); test: Inhibition of TIE2 after 80 mins by radiometric protein kinase assay; summary of the method: as §3
[6] = target: Vascular endothelial growth factor receptor 1 (Homo sapiens, UniProt P17948); test: Inhibition of VEGFR1 after 80 mins by radiometric protein kinase assay; summary of the method: as §2
[7] = target: Vascular endothelial growth factor receptor 2 (Homo sapiens, UniProt P35968); test: Inhibition of VEGFR2 after 80 mins by radiometric protein kinase assay; summary of the method: as §2
[8] = target: Vascular endothelial growth factor receptor 3 (Homo sapiens, UniProt P35916); test: Inhibition of VEGFR3 after 80 mins by radiometric protein kinase assay; summary of the method: as §2
[9] = Octanol-phosphate buffered saline partition coefficient, log D at pH 7.4; type: physicochemical
Summary of the method: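 About 200 µCi of the [¹¹C] tracer was taken up in 5 mL n-octanol and mixed with 1 mL phosphate buffer (pH 7.4, 100 mM), a 5:1 octanol:buffer ratio. The mixture was vortexed for 2 min, the phases were separated, and each phase was measured for radioactivity.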

Blood [10] = test: Metabolic stability in human blood assessed as residual radioactivity at 300 uCi after 30 mins by RP-HPLC; type: ADME, tissue-based; details: 0.5 h
Summary of the method: (§4)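 Fresh human EDTA blood, 1 mL aliquots, was preincubated at 37 °C for 15 min. About 300 µCi of the [¹¹C] tracer was added and samples were held for 0, 30 or 60 min. Samples were centrifuged, and the plasma was extracted with cold THF/ACN (30:70) and centrifuged again. The extract was analysed by RP-HPLC and by RP-TLC (40:60 H₂O:ACN) with phosphor imaging; n = 3.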

Blood [11] = test: Metabolic stability in human blood assessed as residual radioactivity at 300 uCi after 60 mins by RP-HPLC; type: ADME, tissue-based; details: 1 h; summary of the method: as §4
Blood [12] = test: Biodistribution in blood of nude mouse bearing human U87MG tumor at 197 +/- 16 uCi, iv after 30 mins; type: ADME, organism-based; details: in vivo, 0.5 h
Summary of the method: (§5)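 Male nude Hsd-Athymic Nude-nu mice (10–12 weeks) with subcutaneous 293/KDR tumors (1.5–2 × 10⁶ cells, 7–21 days) or U87MG.wt EGFR tumors (1.5–4 × 10⁶ cells with 20% Matrigel, 4–20 days). The [¹¹C] tracer was given via the lateral tail vein in 10% ethanol/saline (1.1 ± 0.3 Ci/µmol; 225 ± 11 µL). At 30 or 60 min, blood was drawn from the orbital sinus and organs were excised, weighed and gamma-counted; results are %ID/g, n = 10–12.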

Blood [13] = test: Biodistribution in blood of nude mouse bearing human U87MG tumor at 197 +/- 16 uCi, iv after 60 mins; type: ADME, organism-based; details: in vivo, 1 h; summary of the method: as §5
[14] = Biodistribution in tumor of nude mouse bearing human U87MG tumor at 197 +/- 16 uCi, iv after 30 mins; type: ADME, organism-based, Neoplasm; details: in vivo, 0.5 h; summary of the method: as §5
[15] = Biodistribution in tumor of nude mouse bearing human U87MG tumor at 197 +/- 16 uCi, iv after 60 mins; type: ADME, organism-based, Neoplasm; details: in vivo, 1 h; summary of the method: as §5
Zone of skin [16] = test: Biodistribution in skin of nude mouse bearing human U87MG tumor at 197 +/- 16 uCi, iv after 30 mins; type: ADME, organism-based; details: in vivo, 0.5 h; summary of the method: as §5
Zone of skin [17] = test: Biodistribution in skin of nude mouse bearing human U87MG tumor at 197 +/- 16 uCi, iv after 60 mins; type: ADME, organism-based; details: in vivo, 1 h; summary of the method: as §5
Bone [18] = test: Biodistribution in bone of nude mouse bearing human U87MG tumor at 197 +/- 16 uCi, iv after 30 mins; type: ADME, organism-based, Bone element; details: in vivo, 0.5 h; summary of the method: as §5
Bone [19] = test: Biodistribution in bone of nude mouse bearing human U87MG tumor at 197 +/- 16 uCi, iv after 60 mins; type: ADME, organism-based, Bone element; details: in vivo, 1 h; summary of the method: as §5
Muscle tissue [20] = test: Biodistribution in muscle of nude mouse bearing human U87MG tumor at 197 +/- 16 uCi, iv after 30 mins; type: ADME, organism-based; details: in vivo, 0.5 h; summary of the method: as §5
Muscle tissue [21] = test: Biodistribution in muscle of nude mouse bearing human U87MG tumor at 197 +/- 16 uCi, iv after 60 mins; type: ADME, organism-based; details: in vivo, 1 h; summary of the method: as §5
Liver [22] = test: Biodistribution in liver of nude mouse bearing human U87MG tumor at 197 +/- 16 uCi, iv after 30 mins; type: ADME, organism-based; details: in vivo, 0.5 h; summary of the method: as §5
Liver [23] = test: Biodistribution in liver of nude mouse bearing human U87MG tumor at 197 +/- 16 uCi, iv after 60 mins; type: ADME, organism-based; details: in vivo, 1 h; summary of the method: as §5
Kidney [24] = test: Biodistribution in kidney of nude mouse bearing human U87MG tumor at 197 +/- 16 uCi, iv after 30 mins; type: ADME, organism-based; details: in vivo, 0.5 h; summary of the method: as §5
Kidney [25] = test: Biodistribution in kidney of nude mouse bearing human U87MG tumor at 197 +/- 16 uCi, iv after 60 mins; type: ADME, organism-based; details: in vivo, 1 h; summary of the method: as §5
Blood [26] = test: Biodistribution in blood of nude mouse bearing human 293/KDR tumor at 197 +/- 16 uCi, iv after 30 mins; type: ADME, organism-based; details: in vivo, 0.5 h; summary of the method: as §5
Blood [27] = test: Biodistribution in blood of nude mouse bearing human 293/KDR tumor at 197 +/- 16 uCi, iv after 60 mins; type: ADME, organism-based; details: in vivo, 1 h; summary of the method: as §5
[28] = Biodistribution in tumor of nude mouse bearing human 293/KDR tumor at 197 +/- 16 uCi, iv after 30 mins; type: ADME, organism-based, Neoplasm; details: in vivo, 0.5 h; summary of the method: as §5
[29] = Biodistribution in tumor of nude mouse bearing human 293/KDR tumor at 197 +/- 16 uCi, iv after 60 mins; type: ADME, organism-based, Neoplasm; details: in vivo, 1 h; summary of the method: as §5
Zone of skin [30] = test: Biodistribution in skin of nude mouse bearing human 293/KDR tumor at 197 +/- 16 uCi, iv after 30 mins; type: ADME, organism-based; details: in vivo, 0.5 h; summary of the method: as §5
Zone of skin [31] = test: Biodistribution in skin of nude mouse bearing human 293/KDR tumor at 197 +/- 16 uCi, iv after 60 mins; type: ADME, organism-based; details: in vivo, 1 h; summary of the method: as §5
Bone [32] = test: Biodistribution in bone of nude mouse bearing human 293/KDR tumor at 197 +/- 16 uCi, iv after 30 mins; type: ADME, organism-based, Bone element; details: in vivo, 0.5 h; summary of the method: as §5
Bone [33] = test: Biodistribution in bone of nude mouse bearing human 293/KDR tumor at 197 +/- 16 uCi, iv after 60 mins; type: ADME, organism-based, Bone element; details: in vivo, 1 h; summary of the method: as §5
Muscle tissue [34] = test: Biodistribution in muscle of nude mouse bearing human 293/KDR tumor at 197 +/- 16 uCi, iv after 30 mins; type: ADME, organism-based; details: in vivo, 0.5 h; summary of the method: as §5
Muscle tissue [35] = test: Biodistribution in muscle of nude mouse bearing human 293/KDR tumor at 197 +/- 16 uCi, iv after 60 mins; type: ADME, organism-based; details: in vivo, 1 h; summary of the method: as §5
Liver [36] = test: Biodistribution in liver of nude mouse bearing human 293/KDR tumor at 197 +/- 16 uCi, iv after 30 mins; type: ADME, organism-based; details: in vivo, 0.5 h; summary of the method: as §5
Liver [37] = test: Biodistribution in liver of nude mouse bearing human 293/KDR tumor at 197 +/- 16 uCi, iv after 60 mins; type: ADME, organism-based; details: in vivo, 1 h; summary of the method: as §5
Kidney [38] = test: Biodistribution in kidney of nude mouse bearing human 293/KDR tumor at 197 +/- 16 uCi, iv after 30 mins; type: ADME, organism-based; details: in vivo, 0.5 h; summary of the method: as §5
Kidney [39] = test: Biodistribution in kidney of nude mouse bearing human 293/KDR tumor at 197 +/- 16 uCi, iv after 60 mins; type: ADME, organism-based; details: in vivo, 1 h; summary of the method: as §5
[40] = Metabolic stability in mouse liver microsome assessed as intact compound at 2 to 3 mCi after 15 mins by RP-HPLC; type: ADME; details: liver microsomes, read-out: Stability
Summary of the method: (§6)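 Tracer (2–3 mCi in 100 µL ethanol) was preincubated with 0.5 mg/mL mouse hepatic microsomes in PBS pH 7.4 at 37 °C for 5 min. Reactions were started with 0.25 mM NADPH and sampled at 0–60 min. Aliquots were loaded on a celite plug and eluted with ethanol, and intact tracer was measured by RP-HPLC.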

[41] = Metabolic stability in mouse liver microsome assessed as intact compound at 2 to 3 mCi after 30 mins by RP-HPLC; type: ADME; details: liver microsomes, read-out: Stability; summary of the method: as §6
[42] = Metabolic stability in mouse liver microsome assessed as intact compound at 2 to 3 mCi after 45 mins by RP-HPLC; type: ADME; details: liver microsomes, read-out: Stability; summary of the method: as §6

Sequence of Receptor tyrosine-protein kinase erbB-2 (P04626 whole entry): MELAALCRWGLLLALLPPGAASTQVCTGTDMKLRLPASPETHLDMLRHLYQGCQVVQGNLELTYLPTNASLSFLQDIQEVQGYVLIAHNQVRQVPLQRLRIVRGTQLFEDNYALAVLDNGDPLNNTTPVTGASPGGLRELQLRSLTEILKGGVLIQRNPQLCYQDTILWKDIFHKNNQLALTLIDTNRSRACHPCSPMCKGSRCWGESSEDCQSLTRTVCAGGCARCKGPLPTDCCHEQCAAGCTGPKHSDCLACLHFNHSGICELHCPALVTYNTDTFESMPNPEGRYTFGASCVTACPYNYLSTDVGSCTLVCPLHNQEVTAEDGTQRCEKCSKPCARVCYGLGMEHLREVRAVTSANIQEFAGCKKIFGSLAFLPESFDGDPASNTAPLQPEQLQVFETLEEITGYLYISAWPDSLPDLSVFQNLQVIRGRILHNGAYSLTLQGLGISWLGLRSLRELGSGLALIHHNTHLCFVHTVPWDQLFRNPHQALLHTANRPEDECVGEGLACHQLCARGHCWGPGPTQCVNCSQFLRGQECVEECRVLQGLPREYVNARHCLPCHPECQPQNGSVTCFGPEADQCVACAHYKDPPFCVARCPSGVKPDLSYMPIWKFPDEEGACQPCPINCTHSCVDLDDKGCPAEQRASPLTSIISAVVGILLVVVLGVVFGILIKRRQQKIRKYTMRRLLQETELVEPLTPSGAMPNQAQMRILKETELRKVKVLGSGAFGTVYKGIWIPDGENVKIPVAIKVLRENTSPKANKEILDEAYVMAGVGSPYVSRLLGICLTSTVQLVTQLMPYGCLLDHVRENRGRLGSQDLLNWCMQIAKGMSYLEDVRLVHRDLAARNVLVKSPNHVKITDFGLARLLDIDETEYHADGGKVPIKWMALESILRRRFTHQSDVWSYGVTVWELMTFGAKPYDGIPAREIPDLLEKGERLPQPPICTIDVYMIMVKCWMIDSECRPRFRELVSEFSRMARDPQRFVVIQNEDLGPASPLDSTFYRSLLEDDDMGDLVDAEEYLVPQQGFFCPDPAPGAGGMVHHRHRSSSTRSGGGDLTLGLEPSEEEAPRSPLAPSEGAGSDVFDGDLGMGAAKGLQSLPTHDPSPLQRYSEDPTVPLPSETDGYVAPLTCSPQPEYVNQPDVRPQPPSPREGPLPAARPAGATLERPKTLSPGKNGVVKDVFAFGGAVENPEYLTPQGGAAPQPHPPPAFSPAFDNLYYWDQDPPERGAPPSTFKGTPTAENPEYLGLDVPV
Sequence of Angiopoietin-1 receptor (Q02763 whole entry): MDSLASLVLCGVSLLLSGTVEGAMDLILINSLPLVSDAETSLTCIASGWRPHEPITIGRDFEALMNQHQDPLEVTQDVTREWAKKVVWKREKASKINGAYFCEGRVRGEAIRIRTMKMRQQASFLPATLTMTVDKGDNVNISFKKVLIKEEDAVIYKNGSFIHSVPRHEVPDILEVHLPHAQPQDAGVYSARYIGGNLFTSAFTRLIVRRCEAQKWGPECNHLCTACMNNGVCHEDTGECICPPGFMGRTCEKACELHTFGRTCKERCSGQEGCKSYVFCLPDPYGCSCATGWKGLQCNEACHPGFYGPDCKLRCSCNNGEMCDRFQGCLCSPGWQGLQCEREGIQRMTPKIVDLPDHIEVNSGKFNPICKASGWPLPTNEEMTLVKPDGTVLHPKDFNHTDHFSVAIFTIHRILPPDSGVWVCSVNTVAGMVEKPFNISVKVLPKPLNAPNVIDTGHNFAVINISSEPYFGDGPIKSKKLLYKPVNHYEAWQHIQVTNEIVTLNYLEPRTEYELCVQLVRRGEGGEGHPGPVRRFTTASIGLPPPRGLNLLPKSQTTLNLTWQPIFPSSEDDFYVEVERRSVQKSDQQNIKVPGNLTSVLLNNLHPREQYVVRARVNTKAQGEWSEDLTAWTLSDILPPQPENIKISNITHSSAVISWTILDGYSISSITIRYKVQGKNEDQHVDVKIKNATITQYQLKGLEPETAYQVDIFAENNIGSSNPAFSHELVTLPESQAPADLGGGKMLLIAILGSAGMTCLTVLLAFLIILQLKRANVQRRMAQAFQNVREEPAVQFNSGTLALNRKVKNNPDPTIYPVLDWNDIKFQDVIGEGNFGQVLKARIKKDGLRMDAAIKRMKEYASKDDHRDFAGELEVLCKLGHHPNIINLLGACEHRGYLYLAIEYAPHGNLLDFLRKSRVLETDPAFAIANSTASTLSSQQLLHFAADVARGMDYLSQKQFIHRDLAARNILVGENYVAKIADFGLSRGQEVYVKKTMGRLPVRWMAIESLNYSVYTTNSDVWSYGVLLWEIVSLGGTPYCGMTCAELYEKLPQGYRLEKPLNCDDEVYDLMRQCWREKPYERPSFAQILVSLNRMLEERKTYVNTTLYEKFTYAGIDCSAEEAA
Sequence of Vascular endothelial growth factor receptor 1 (P17948 whole entry): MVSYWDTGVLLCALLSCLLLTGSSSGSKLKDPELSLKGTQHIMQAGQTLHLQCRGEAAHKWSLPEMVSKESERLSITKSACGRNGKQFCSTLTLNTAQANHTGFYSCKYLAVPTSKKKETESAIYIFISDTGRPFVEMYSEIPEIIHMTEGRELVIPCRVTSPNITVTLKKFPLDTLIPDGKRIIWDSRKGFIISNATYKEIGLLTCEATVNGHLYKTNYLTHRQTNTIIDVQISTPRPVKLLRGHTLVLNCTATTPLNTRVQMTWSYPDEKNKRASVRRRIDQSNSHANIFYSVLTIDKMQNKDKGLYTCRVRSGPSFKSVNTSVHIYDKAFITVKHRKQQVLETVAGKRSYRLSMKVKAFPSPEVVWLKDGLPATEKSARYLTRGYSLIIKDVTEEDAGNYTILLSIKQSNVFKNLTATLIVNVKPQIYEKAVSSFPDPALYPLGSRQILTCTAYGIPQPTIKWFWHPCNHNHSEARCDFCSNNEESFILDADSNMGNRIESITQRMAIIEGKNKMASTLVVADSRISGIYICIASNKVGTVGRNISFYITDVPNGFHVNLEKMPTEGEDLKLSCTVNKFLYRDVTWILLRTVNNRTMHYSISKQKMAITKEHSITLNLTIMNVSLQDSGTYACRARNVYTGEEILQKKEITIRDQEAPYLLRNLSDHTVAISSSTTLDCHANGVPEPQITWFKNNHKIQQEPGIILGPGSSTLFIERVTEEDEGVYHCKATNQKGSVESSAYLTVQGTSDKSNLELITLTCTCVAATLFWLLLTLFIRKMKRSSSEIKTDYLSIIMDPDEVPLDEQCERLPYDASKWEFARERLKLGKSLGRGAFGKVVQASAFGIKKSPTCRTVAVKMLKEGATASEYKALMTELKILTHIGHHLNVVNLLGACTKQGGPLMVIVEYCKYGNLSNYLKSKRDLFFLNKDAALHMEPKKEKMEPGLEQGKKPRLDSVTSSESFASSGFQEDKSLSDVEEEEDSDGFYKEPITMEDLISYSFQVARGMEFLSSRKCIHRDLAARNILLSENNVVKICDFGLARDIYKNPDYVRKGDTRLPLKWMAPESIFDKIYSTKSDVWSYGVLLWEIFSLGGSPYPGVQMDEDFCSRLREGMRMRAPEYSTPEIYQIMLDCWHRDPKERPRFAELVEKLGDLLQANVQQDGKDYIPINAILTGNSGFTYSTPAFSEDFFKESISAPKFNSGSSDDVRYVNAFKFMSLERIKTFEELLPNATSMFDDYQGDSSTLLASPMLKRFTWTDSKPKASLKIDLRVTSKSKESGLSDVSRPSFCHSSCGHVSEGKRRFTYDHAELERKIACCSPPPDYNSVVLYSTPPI
Sequence of Insulin-like growth factor 1 receptor (P08069 31-736 limits assumed): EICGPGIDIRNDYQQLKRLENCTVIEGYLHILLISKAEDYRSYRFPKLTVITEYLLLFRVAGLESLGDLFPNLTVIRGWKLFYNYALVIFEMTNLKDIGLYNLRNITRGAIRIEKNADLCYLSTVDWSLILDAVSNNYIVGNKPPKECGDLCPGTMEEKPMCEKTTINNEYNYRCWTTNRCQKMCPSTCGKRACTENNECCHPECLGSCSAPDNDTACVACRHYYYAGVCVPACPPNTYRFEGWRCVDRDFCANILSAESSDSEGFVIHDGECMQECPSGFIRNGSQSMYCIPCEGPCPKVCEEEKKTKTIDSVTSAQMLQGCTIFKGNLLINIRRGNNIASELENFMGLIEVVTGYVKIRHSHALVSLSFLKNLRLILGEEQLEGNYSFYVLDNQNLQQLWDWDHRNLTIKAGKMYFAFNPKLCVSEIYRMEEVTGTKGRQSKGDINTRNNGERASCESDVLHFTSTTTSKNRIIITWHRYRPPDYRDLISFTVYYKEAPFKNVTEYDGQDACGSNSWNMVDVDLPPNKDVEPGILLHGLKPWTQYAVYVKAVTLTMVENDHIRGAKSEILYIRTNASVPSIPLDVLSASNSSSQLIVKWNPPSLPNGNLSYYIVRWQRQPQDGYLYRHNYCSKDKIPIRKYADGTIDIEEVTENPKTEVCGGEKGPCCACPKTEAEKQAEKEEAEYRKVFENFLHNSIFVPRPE
Sequence of Insulin-like growth factor 1 receptor (P08069 741-1367 limits assumed): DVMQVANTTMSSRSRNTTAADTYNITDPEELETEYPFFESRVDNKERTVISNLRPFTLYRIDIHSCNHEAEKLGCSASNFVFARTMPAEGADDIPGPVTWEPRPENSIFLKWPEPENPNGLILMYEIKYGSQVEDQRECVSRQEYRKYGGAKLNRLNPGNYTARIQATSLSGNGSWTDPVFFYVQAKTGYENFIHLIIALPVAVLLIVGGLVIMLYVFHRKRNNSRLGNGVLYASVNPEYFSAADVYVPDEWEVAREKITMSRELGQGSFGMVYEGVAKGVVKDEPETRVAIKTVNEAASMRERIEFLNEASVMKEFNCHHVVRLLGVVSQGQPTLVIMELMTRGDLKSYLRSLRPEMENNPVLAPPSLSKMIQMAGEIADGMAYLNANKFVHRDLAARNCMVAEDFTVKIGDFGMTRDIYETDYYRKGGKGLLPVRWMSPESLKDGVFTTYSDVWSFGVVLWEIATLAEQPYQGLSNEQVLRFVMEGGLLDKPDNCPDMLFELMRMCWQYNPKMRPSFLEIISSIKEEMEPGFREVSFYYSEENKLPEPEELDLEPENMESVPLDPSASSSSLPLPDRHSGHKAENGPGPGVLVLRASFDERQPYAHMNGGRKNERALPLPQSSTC

SMILES: COc1cc(C2=C(c3c[nH]c4ccc(I)cc34)C(=O)NC2=O)cc(OC)c1OC
- IC50 [1]: 15.2 µM
- IC50 [2]: 3.2 µM
- IC50 [3]: 3.33 µM
- IC50 [4]: 1.31 µM
- IC50 [5]: 0.858 µM
- IC50 (Angiopoietin-1 receptor): 3.96 µM
- IC50 [6]: 0.0694 µM
- IC50 [7]: 0.0249 µM
- IC50 [8]: 0.0295 µM

SMILES: COc1cc(C2=C(c3c[nH]c4ccccc34)C(=O)NC2=O)cc(OC)c1O[11CH3]
- logD [9]: 1.99
- Stability (Blood [10]): 61 % ID/g
- Stability (Blood [11]): 62 % ID/g
- Stability (Blood [12]): 0.38 % ID/g
- Stability (Blood [13]): 0.29 % ID/g
- Stability [14]: 0.33 % ID/g
- Stability [15]: 0.17 % ID/g
- Stability (Zone of skin [16]): 0.41 % ID/g
- Stability (Zone of skin [17]): 0.21 % ID/g
- Stability (Bone [18]): 0.19 % ID/g
- Stability (Bone [19]): 0.11 % ID/g
- Stability (Muscle tissue [20]): 0.17 % ID/g
- Stability (Muscle tissue [21]): 0.09 % ID/g
- Stability (Liver [22]): 2.64 % ID/g
- Stability (Liver [23]): 1.68 % ID/g
- Stability (Kidney [24]): 2.24 % ID/g
- Stability (Kidney [25]): 0.79 % ID/g
- Stability (Blood [26]): 0.36 % ID/g
- Stability (Blood [27]): 0.19 % ID/g
- Stability [28]: 0.3 % ID/g
- Stability [29]: 0.14 % ID/g
- Stability (Zone of skin [30]): 0.38 % ID/g
- Stability (Zone of skin [31]): 0.14 % ID/g
- Stability (Bone [32]): 0.15 % ID/g
- Stability (Bone [33]): 0.09 % ID/g
- Stability (Muscle tissue [34]): 0.2 % ID/g
- Stability (Muscle tissue [35]): 0.08 % ID/g
- Stability (Liver [36]): 2.89 % ID/g
- Stability (Liver [37]): 2.95 % ID/g
- Stability (Kidney [38]): 2.29 % ID/g
- Stability (Kidney [39]): 0.8 % ID/g
- remaining at 0.25 h [40]: 40%
- remaining at 0.5 h [41]: 25%
- remaining at 0.75 h [42]: 16%
